How the values were obtained:
[1] = tested on: p38 activity; assay: single-cell p38 activity reporter; format: cell-based; conditions: RPE1 p38 reporter; for influence on p38 activity (two-sided t-test): 1 μM, 48 hours
In short: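 RPE1 cells stably carrying a p38 kinase translocation reporter, grown in DMEM/F12 with 10% FBS at 37C, 5% CO2. Plated at 1000 cells/well, then given test compound at 1 or 10 μM for 48 h, 4 wells per concentration. Single-cell activity taken as median cytoplasmic-ring (5-pixel) over nuclear reporter intensity, normalised to same-plate/column DMSO. Significance by t-test or KS test with Benjamini-Hochberg adjustment.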

[2] = tested on: U2OS; assay: proliferation in U2OS Cell Painting images; format: cell-based
[3] = tested on: KP230 cells; conditions: 10 μM
[4] = tested on: PAX8; conditions: ref PubChem; cited from earlier work
[5] = tested on: mesenchymal lineage periosteal cells; assay: qPCR of Hippo components in murine periosteal cells; format: cell-based, mouse; conditions: 5μM
In short: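 Periosteal cells from 4-day femoral fracture callus of 3 female 15-week CMV-Cre;R26R-rtTA;tetO-YAPS127A mice (C57Bl/6 background). Cultured in α-MEM with 15% FBS, 1% GlutaMAX and 1% P/S. Test compound given at 5 μM. 1 μM doxycycline for 48 h induced YAPS127A as positive control for YAP1 mRNA.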

[6] = tested on: HEK293, HepG2, A549 cells; conditions: ref PubChem; cited from earlier work
[7] = target: human CSNK1A1 (Homo sapiens, UniProt P48729); assay: CSNK1A1 enzymatic mobility shift assay; format: biochemical
[8] = tested on: native kinases; assay: full KINOMEscan panel; format: binding
[9] = tested on: PPARG; assay: PPARG; format: cell-based; conditions: bladder cancer cell line, absence or presence of Rosiglitazone
[10] = tested on: YAP1 target genes (CTGF and CYR61); assay: qPCR of YAP1 and target genes in H9 hPSCs; format: cell-based, human; conditions: 24 hrs
[11] = tested on: YAP1; assay: YAP1 immunofluorescence and Western blot in H9 hPSCs; format: cell-based, human; conditions: H9 cells, 10 μM
[12] = tested on: YAP1; assay: YAP1-responsive TEAD luciferase reporter assay in HEK-293 cells; format: cell-based; conditions: 10μM, 48h of YAP overexpression
[13] = tested on: Yap1; assay: Yap1 Western blot and immunofluorescence in KP230 cells; format: cell-based, mouse; conditions: 10 μM daily
[14] = tested on: Yap1; assay: qRT-PCR of Yap1 and sarcoma target genes in KP230 cells; format: cell-based, mouse
[15] = tested on: KP230 cells; assay: RNA sequencing and gene set enrichment analysis in KP230 cells; format: cell-based, mouse; conditions: 10 μM
In short: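 KP230 cells (murine Kras/Trp53 tumour-derived) grown in DMEM with 10% FBS, 1% L-glutamine and 1% P/S at 37C, 5% CO2. Kept at ≤20 passages and about 50% confluence. Treated with 10 μM test compound or an equal volume of DMSO. Total RNA isolated by RNeasy Mini with on-column DNase digestion, then sequenced.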

[16] = tested on: KP230 cells; assay: proliferation assay; format: cell-based, mouse; conditions: 10 μM every 24 hours for 3 days
[17] = tested on: TC32 human Ewing’s family sarcoma cells; assay: proliferation assay; format: cell-based; conditions: 10 μM every 24 hours for 3 days
[18] = tested on: STS-109 human UPS cells; assay: proliferation assay; format: cell-based; conditions: 10 μM daily for 8 days
[19] = tested on: HT-1080 fibrosarcoma cells; assay: proliferation assay; format: cell-based; conditions: 10 μM every 24 hours for 3 days
[20] = tested on: HCT-116 colon cancer cells; assay: proliferation assay; format: cell-based; conditions: 10 μM every 24 hours for 3 days, YAP1-independent line
[21] = tested on: KP230, TC32, STS-109, HT-1080, HCT-116 cells; assay: trypan blue staining for toxicity; format: cell-based; conditions: 10 μM, any of the cell lines tested
[22] = tested on: HT29 cells; conditions: six hours of treatment, ref Subramanian et al., 2017; cited from earlier work
[23] = tested on: A375 cells; conditions: 6 and 24 hours, ref Subramanian et al., 2017; cited from earlier work
[24] = tested on: TEAD-YAP interaction; conditions: HEK-TIYL cells; ref PubChem; cited from earlier work

Chain of human CSNK1A1 (P48729 whole entry): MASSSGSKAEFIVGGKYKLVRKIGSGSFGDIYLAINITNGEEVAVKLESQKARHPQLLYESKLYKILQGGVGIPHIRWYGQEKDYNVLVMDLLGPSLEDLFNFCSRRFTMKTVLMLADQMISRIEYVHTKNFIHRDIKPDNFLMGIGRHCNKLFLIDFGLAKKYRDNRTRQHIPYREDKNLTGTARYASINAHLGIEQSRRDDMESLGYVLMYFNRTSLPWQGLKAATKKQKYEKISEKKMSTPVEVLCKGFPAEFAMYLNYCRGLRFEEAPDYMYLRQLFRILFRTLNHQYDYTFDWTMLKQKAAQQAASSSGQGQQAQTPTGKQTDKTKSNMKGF

Nc1nc(Nc2ccccc2)nc2c1ncn2C1OC(CO)C(O)C1O (stereo not drawn) [BRD-A64933752]
influence on p38 activity (two-sided t-test) [1]: potential inhibitors

CO[C@@H]1CN(C)C(=O)c2ccc(NC(=O)c3ccc(-c4ccccc4)cc3)cc2OC[C@H](C)NC[C@@H]1C [BRD-K28862419, N-((3S,6S,7S)-7-methoxy-3,6,9-trimethyl-10-oxo-3,4,5,6,7,8,9,10-octahydro-2H-benzo[k][1]oxa[4,9]diazacyclododecin-13-yl)-[1,1′-biphenyl]-4-carboxamide]
proliferation in U2OS Cell Painting images [2]: −2.0 st dev
KP230 cell viability [3]: modestly yet significantly reduced
PAX8 inhibition [4]: inhibits

CO[C@@H]1CN(C)C(=O)c2cc(NC(=O)Nc3ccc(C(F)(F)F)cc3)ccc2OC[C@@H](C)NC[C@@H]1C [BRD-K34692511, 1-[(4R,7S,8S)-8-methoxy-4,7,10-trimethyl-11-oxo-2-oxa-5,10-diazabicyclo[10.4.0]hexadeca-1(12),13,15-trien-14-yl]-3-[4-(trifluoromethyl)phenyl]urea]
mRNA levels of Hippo components including Yap1 and Cyr61 ([5]; 1 and 4 hours): not at 1 and 4 hours
mRNA levels of Hippo components including Yap1 and Cyr61 ([5]; 48 hours): substantially upregulated
proliferation in U2OS Cell Painting images [2]: none of these impacts
inhibition of cell proliferation AC50 [6]: none of these impacts
PAX8 inhibition [4]: none of these impacts

CCCCNc1cc(C(=O)O)cc(S(N)(=O)=O)c1Oc1ccccc1 [BRD-K38197229]
influence on p38 activity (two-sided t-test) [1]: potential inhibitors

COC1(C[S@@+]([O-])c2ccccc2)CCN(CCc2c[nH]c3ccc(F)cc23)CC1 [BRD-K52394958]
influence on p38 activity (alternative statistical test) [1]: identified via an alternative statistical test

C[C@@H]1CN([C@@H](C)CO)C(=O)CCCn2nncc2CO[C@@H]1CN(C)C(=O)Nc1ccnc(N2CCOCC2)c1 [BRD-K65952656]
IC50 ([7]; read-out: inhibition of CSNK1A1 IC50): 12 µM
binding to native kinases in full KINOMEscan panel [8]: failed to bind any native kinases

CCc1cc(-c2n[nH]c(C)c2-c2ccc3c(c2)OCCO3)c(O)cc1O [CCT018159]
effect in PPARG (FABP4) reporter assay [9]: Inhibitors

c1ccc(CNc2ncnc3ccccc23)cc1 [NB4A, N-Benzylquinazolin-4-amine]
YAP1 mRNA expression [10]: did not affect
expression of YAP1 target genes (CTGF and CYR61) ([10]; dose-dependent): increased
YAP1 nuclear localization ([11]; 24 hours): increased
YAP1 S127 phosphorylation ([11]; 24 hrs): reduced
total YAP1 protein levels ([11]; 24 hrs): decreasing
effect in YAP1-responsive reporter assay [12]: no effect
Yap1 nuclear localization [13]: significantly attenuated
Yap1 protein levels ([13]; after 72 hours): reduced
transcription of Yap1, its sarcoma target genes (Foxm1, Ccl2, Hbegf, Birc5, Rela) and Amot [14]: did not directly alter
epithelial-mesenchymal transition, angiogenesis and glycolysis pathways (GSEA) [15]: down-regulated
interferon alpha and gamma response pathways (GSEA) [15]: up-regulated
proliferation of KP230 cells [16]: inhibited
proliferation of TC32 cells [17]: inhibited
proliferation of STS-109 cells [18]: did not affect
proliferation of HT-1080 cells [19]: did not affect
proliferation of HCT-116 cells [20]: did not affect
overt toxicity by trypan blue staining [21]: did not exhibit overt toxicity
TAZ mRNA z-score [22]: 2.04
YAP1 mRNA z-score [22]: 3.16
YAP1 mRNA z-score [23]: ~ −0.7
activity in assay detecting inhibitors of TEAD-YAP interaction [24]: showed activity

Cc1ccc(-c2nn(C(C)(C)C)c3ncnc(N)c23)cc1 [PP1]
effect in PPARG (FABP4) reporter assay [9]: reporter activation

CC(C)(C)n1nc(-c2ccc(Cl)cc2)c2c(N)ncnc21 [PP2]
effect in PPARG (FABP4) reporter assay [9]: reporter activation

CCCCCCCCCCCCCC(=O)O[C@@H]1[C@@H](C)[C@@]2(O)[C@@H](C=C(CO)C[C@]3(O)C(=O)C(C)=C[C@@H]23)[C@@H]2C(C)(C)[C@]12OC(C)=O [Phorbol 12-myristate 13-acetate]
effect in PPARG (FABP4) reporter assay [9]: Inhibitors

Fc1ccc(-c2nc3n(c2-c2ccncc2)CCS3)cc1 [SKF-86002, reference compound]
inhibitory IC50 concentrations, CSNK1A1 ([7]; at Km ATP): nanomolar range

— PMC9509476 (Cell systems, 2022)
